Measurements published in ChEMBL document CHEMBL5038583, “Highly Potent and Selective Butyrylcholinesterase Inhibitors for Cognitive Improvement and Neuroprotection” (J Med Chem, 2021).

What was measured:
[1] = Hepatotoxicity in ICR mouse assessed as change in aspartate aminotransferase activity at 1 g/kg, ig administered daily for 14 days measured upto 36 hrs post-administration; assay type: toxicity; conditions: in vivo, po, 1000 mg/kg, 336 h, time 14 day
Method in brief: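 Heparinized serum from ICR mice taken at 8, 22 and 36 h after oral compound or saline control; AST and ALT activities measured.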

BV-2 = test: Cytotoxicity against mouse BV-2 cells assessed as survival rate at 100 uM incubated for 24 hrs by MTT assay; assay type: functional
Method in brief: (§1)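 Cells seeded at 1 × 10⁴/well in DMEM with 10% FBS and left overnight, then given compound (DMSO stock diluted in DMEM) for 24 h at 37 °C. MTT added for 4 h, formazan dissolved in DMSO, absorbance read at 492 nm. Viability taken as OD treated/OD DMEM × 100%; IC50 from three independent experiments, mean SD.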

L02 = test: Cytotoxicity against human L02 cells assessed as survival rate at 100 uM incubated for 24 hrs by MTT assay; assay type: functional; method in brief: as §1
[2] = Cmax in ICR mouse plasma at 10 mg/kg, po measured upto 240 mins; assay type: ADME, organism-based; set-up: route oral, dose 10 mg/kg, time <=240
Method in brief: (§2)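 ICR mice given 10 mg/kg orally in 5% DMSO/40% PEG400/55% saline (1 mg/mL). Blood (retro-orbital) and brain collected at 30, 60, 120 and 240 min. Brain homogenized in 2 volumes PBS, extracted with ethyl acetate, dried and reconstituted in mobile phase. Plasma processed as in the rat study; LC/MS/MS. Brain/plasma ratios from exposures, AUC(B) vs AUC(P).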

[3] = AUC (0 to t) in overnight fasted Sprague-Dawley rat at 10 mg/kg, iv measured upto 1440 mins by LC/MS/MS analysis; assay type: ADME, organism-based; set-up: route intravenous, dose 10 mg/kg, time <=1440; conditions: in vivo, 24 h
Method in brief: (§3)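 Male SD rats (180−220 g), n = 8 per route, fasted overnight with water available. Single 10 mg/kg dose p.o. or i.v. in DMSO/PEG400/saline (10:80:10). Retro-orbital blood taken into heparinized tubes at 1–1440 min. Plasma precipitated with methanol containing theophylline internal standard, then LC/MS/MS against a blank-plasma standard curve. Parameters from noncompartmental extravascular analysis; mean ± SD.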

PC-12 = test: Cytotoxicity against rat PC-12 cells assessed as reduction in cell viability incubated for 24 hrs by MTT assay; assay type: functional, cell-based; conditions: PC-12, 24 h; method in brief: as §1
[4] = Cmax in ICR mouse brain at 10 mg/kg, po measured upto 240 mins; assay type: ADME, organism-based; set-up: route oral, dose 10 mg/kg, time <=240; method in brief: as §2
[5] = Oral bioavailability in overnight fasted Sprague-Dawley rat at 10 mg/kg measured upto 1440 mins by LC/MS/MS analysis; assay type: ADME, organism-based; conditions: in vivo; method in brief: as §3
HepG2 = test: Cytotoxicity against human HepG2 cells assessed as reduction in cell viability incubated for 24 hrs by MTT assay; assay type: functional, cell-based; conditions: HepG2, 24 h; method in brief: as §1
[6] = Toxicity in ICR mouse assessed as increase in body weight administered for 14 days and measured daily; conditions: in vivo, 15 mg/kg, 336 h
[7] = Tmax in overnight fasted Sprague-Dawley rat at 10 mg/kg, iv measured upto 1440 mins by LC/MS/MS analysis; assay type: ADME, organism-based; conditions: in vivo; method in brief: as §3

Nc1nonc1-c1nc2ccccc2n1CC(=O)Nc1cnc2ccccc2c1
Activity [1]: Non-Toxic
Activity (BV-2): 69.72%
Activity (L02): 70.64%
Cmax [2]: 49.9 ng/mL
AUCt [3]: 859.64 ng·h/mL
IC50 (PC-12): 33.5 µM
Cmax [4]: 12.1 ng/mL
bioavailability [5]: 73.4%
IC50 (HepG2): 84.3 µM
Activity [6]: Toxic
Tmax [7]: 1.02 min
